Inconclusive results are not listed.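 The calls were made as follows, unless noted: active = viability at or below 27.92% in each of two runs, the all-compound median minus 4 SD; inconclusive = no clear call, values can overlap the other calls; inactive = the rest.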
Columns and labels:
[1] = S. cerevisiae growth inhibition in permissive medium (OD615), pilot counter-assay for S. cerevisiae lifespan shortening project, permissive growth control (AID 705;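 active = growth inhibition above 25% in both replicates, a cutoff set 3 SD above the mean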); details: OD615, 24 h, at 10 µM, hits give high values
Procedure, shortened: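 Test system: Saccharomyces cerevisiae strain carrying genetically modified DeaD replicative-lifespan system; buffer or medium: SC raffinose/galactose permissive medium; dosing: one dose 10 µM, DMSO 0.25% final; times: 24 h exposure, 30 °C; measured by: OD at 615 nm; read-out basis: growth inhibition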

[2] = S. cerevisiae growth inhibition in restrictive medium, OD615, pilot screen, restrictive growth control, yeast lifespan reduction project (AID 706;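 active = growth inhibition above a set limit, 3 SD over mean compound inhibition, in both replicates, cut at about 43% in these data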;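 also: modified DeaD lifespan yeast strain shifted to restrictive glucose medium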); details: OD615, 48 h, at 10 µM, hits give high values
Procedure, shortened: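 material = engineered S. cerevisiae DeaD strain | buffer or medium = glucose-based CSMM-D restrictive medium | dosing = one concentration, 10 µM final, 0.25% DMSO | schedule = 4 h pre-growth plus 48 h compound exposure, 30 °C | detection = OD615 absorbance reading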

[3] = doxorubicin toxicity protection in MRP-1 cells – H69AR cells, CellTiter-Glo, duplicate, MRP-1 activator project, pilot screen (AID 807;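 active = viability increase at or above a cutoff of the median across tested compounds plus 3 SD, cut at about 8.5% in these data, passing the limit was not always enough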;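 also: compound pretreatment 18-22 h then 72 h combined with doxorubicin; 0% = doxorubicin alone and 100% = vehicle without doxorubicin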); details: H69AR viability with doxorubicin, CellTiter-Glo luminescence; at 10 µM; hits give high values
[4] = viability of HCT116 without oncogenic beta-catenin – human colon tumor cells, pilot screen (AID 823;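 active = cell viability at or below a set limit in both duplicate runs, the limit being the all-compound median minus 4 SD, cut at about 23% in these data, passing the limit was not always enough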;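 also: 0% = wells killed by 20 µM Hyamine and 100% = untreated DMSO cell wells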); details: HCT116 beta-catenin knockout viability, CellTiter-Glo, 60 h; at 10 µM; hits give low values
[5] = viability of PTEN-null HCT116 cells – cell-based, HCT116 clonal line, CellTiter-Glo, pilot screen (AID 824); details: HCT116 PTEN-deleted viability, 60 h, at 10 µM, hits give low values;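 also: 0% = 20 µM Hyamine control and 100% = vehicle cell control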
[6] = RAM pathway blockade in budding yeast – dse1pr::URA3 reporter, 5-FOA selection, pilot screen (AID 869;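 active = inhibition over a set limit, the all-compound mean plus 3 SD, in both replicate runs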;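 also: 0% = DMSO wells with no growth and 100% = 10 µM 1-NA-PP1 with full growth; RAM network block rescues cells from 5-FOA so hits raise OD615 growth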); details: S. cerevisiae dse1pr::URA3 5-FOA growth, OD615, 2 d; at 10 µM; hits give high values; strain carries analog-sensitive mutant Cbk1 kinase
[7] = RAM signaling pathway blockade in yeast – S. cerevisiae, Pdr1DBD-CYC8 efflux-inhibited sensitized strain, primary screen (AID 1298;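 active = RAM network inhibition above 8.4% in each of two replicates, 3 SD over the compound average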;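 also: 0% = DMSO untreated cells without growth and 100% = 10 µM 1-NA-PP1 full growth; higher means more yeast growth rescued from 5-FOA killing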); details: S. cerevisiae cbk1-as DSE1-URA3 strain, 5-FOA growth OD615, 2 d; at 50 µM; hits give high values

CCS(=O)(=O)Nc1ccc(-c2ccc(NS(=O)(=O)CC)c(OC)c2)cc1OC
inactive: growth inhibition [1] -3.19% | growth inhibition [2] -1.95% | viability increase [3] -3.7% | viability [4] 103% | viability [5] 101% | inhibition [6] 2.69% | RAM network inhibition [7] 6.39%

CCOc1cccc(OCCOCCN(C)Cc2ccccc2)c1
inactive: growth inhibition [1] 2.5% | growth inhibition [2] -3.23% | viability increase [3] -4.15% | viability [4] 75.3% | viability [5] 78.9% | inhibition [6] 0.55% | RAM network inhibition [7] 0.2%

Cn1c(NC(=O)c2cc(Br)ccc2Cl)cc(=O)n(C)c1=O
inactive: growth inhibition [1] 5.54% | growth inhibition [2] -8.75% | viability increase [3] -3.46% | viability [4] 96.8% | viability [5] 90.7% | inhibition [6] 1.64% | RAM network inhibition [7] 1.23%

O=C(Cn1cc2c(n1)CCCCC2)NC1CCN(Cc2ccccc2)CC1
inactive: growth inhibition [1] -6.81% | growth inhibition [2] 2.45% | viability increase [3] -1.57% | viability [4] 86.5% | viability [5] 83.4% | inhibition [6] 2.21% | RAM network inhibition [7] 7.63%

CCNc1nc(NCC)nc(Oc2ccc(OCC)nn2)n1
inactive: growth inhibition [1] -15.2% | growth inhibition [2] -14.6% | viability increase [3] -0.87% | viability [4] 88.1% | viability [5] 92.2% | inhibition [6] 2.82% | RAM network inhibition [7] 4.95%

Cc1ccc2oc(=O)c3cnn(CC(=O)NC4CCN(Cc5ccccc5)CC4)c3c2c1
inactive: growth inhibition [1] -4.11% | growth inhibition [2] 0.24% | viability increase [3] -3.78% | viability [4] 88.3% | viability [5] 92% | inhibition [6] 1.77% | RAM network inhibition [7] 0.57%

CCc1ccc(C2CC(=O)N3CN(c4ccccc4)CSC3=C2C#N)cc1 (configuration not stated)
inactive: growth inhibition [1] 3.98% | growth inhibition [2] 21.7% | viability increase [3] -3.73% | viability [4] 101% | viability [5] 90.6% | inhibition [6] 1.68% | RAM network inhibition [7] -0.78%

COc1cc(C)c(C)cc1S(=O)(=O)N1CCN(Cc2ccccc2)CC1
inactive: growth inhibition [1] 9.11% | growth inhibition [2] -12.5% | viability increase [3] -3.89% | viability [4] 96.3% | viability [5] 93.5% | inhibition [6] 0.025% | RAM network inhibition [7] 5%

O=C(C1CC(c2ccc(F)cc2)=NO1)N1CCc2ccccc2C1 (configuration not stated)
inactive: growth inhibition [1] 1.34% | growth inhibition [2] -7.89% | viability increase [3] 0.59% | viability [4] 101% | viability [5] 99.5% | inhibition [6] 1.91% | RAM network inhibition [7] 7.63%

CCN(CCNC(=O)Cn1cc2c(n1)CCCC2)c1ccccc1
inactive: growth inhibition [1] -4.85% | growth inhibition [2] -6.55% | viability increase [3] 0.42% | viability [4] 109% | viability [5] 93.5% | inhibition [6] 2.4% | RAM network inhibition [7] 0.1%

NS(=O)(=O)c1ccc(CCNC(=O)C2CCCN(S(=O)(=O)c3cccnc3)C2)cc1 (configuration not stated)
inactive: growth inhibition [1] -8.75% | growth inhibition [2] -8.71% | viability increase [3] -0.63% | viability [4] 108% | viability [5] 97.7% | inhibition [6] 1.63% | RAM network inhibition [7] 5.27%

Cn1c(=O)oc2cc(S(=O)(=O)NCc3ccco3)ccc21
inactive: growth inhibition [1] 2.12% | growth inhibition [2] 5.31% | viability increase [3] -4.38% | viability [4] 101% | viability [5] 93.8% | inhibition [6] 1.41% | RAM network inhibition [7] 3.2%

COC(=O)C1C2C=CC3(CN(C(C)C)C(=O)C13)O2 (configuration not stated)
inactive: growth inhibition [1] -11.7% | growth inhibition [2] -17.2% | viability increase [3] -1.07% | viability [4] 106% | viability [5] 102% | inhibition [6] -0.215% | RAM network inhibition [7] 1.89%

Cc1cccn2c(=O)c(C=NCc3ccco3)c(Nc3ccc(Cl)cc3)nc12
inactive: growth inhibition [1] -14.3% | growth inhibition [2] -2.91% | viability increase [3] -6.81% | viability [4] 79.7% | viability [5] 76.1% | inhibition [6] 1.09% | RAM network inhibition [7] 1.21%

O=C(c1ccccc1Cl)N1CCC(c2nc3c(nnn3Cc3ccco3)c(=O)[nH]2)CC1
inactive: growth inhibition [1] -6.62% | growth inhibition [2] -11.1% | viability increase [3] -4.32% | viability [4] 92.5% | viability [5] 87.3% | inhibition [6] 0.69% | RAM network inhibition [7] 3.74%

CCc1ccc2c(c1)C(NC(C)=O)C(=O)N2CC (configuration not stated)
inactive: growth inhibition [1] -11.8% | growth inhibition [2] -3% | viability increase [3] -0.55% | viability [4] 78.5% | viability [5] 86% | inhibition [6] 0.73% | RAM network inhibition [7] 0.8%
